Measured values as given in article PMC5338039 (Biochemistry, 2017).
Entries after “also recorded” stand apart in the source; their conditions may differ.

Key:
[1] = target: T1, WT GPR55 (Homo sapiens, UniProt Q9Y2T6); experiment: SRE luciferase assay, WT GPR55; type: cell-based
[2] = target: T2, GPR55 F6.48A (Homo sapiens, UniProt Q9Y2T6, F239A); experiment: SRE luciferase assay, F6.48A mutant; type: cell-based
Summary of the method: (§1)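 HA-tagged human GPR55 (WT or sequence-confirmed site-directed mutant, pcDNA3) co-transfected by lipofection with pGL4.33 luc2P/SRE reporter into HEK293 cells; 60,000 cells/well, switched to 1% FBS/DMEM after 5 h, overnight. Agonist test compounds (10 mM DMSO stocks) added for 5 h in serum-free DMEM, 37°C. Cells lysed 10 min at room temperature, luciferin injected, luminescence read immediately (RLU). EC50 from sigmoidal nonlinear regression.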

[3] = target: T3, GPR55 F6.55A (Homo sapiens, UniProt Q9Y2T6, F246A); experiment: SRE luciferase assay, F6.55A mutant; type: cell-based
T3 sequence (Q9Y2T6 whole entry F246A): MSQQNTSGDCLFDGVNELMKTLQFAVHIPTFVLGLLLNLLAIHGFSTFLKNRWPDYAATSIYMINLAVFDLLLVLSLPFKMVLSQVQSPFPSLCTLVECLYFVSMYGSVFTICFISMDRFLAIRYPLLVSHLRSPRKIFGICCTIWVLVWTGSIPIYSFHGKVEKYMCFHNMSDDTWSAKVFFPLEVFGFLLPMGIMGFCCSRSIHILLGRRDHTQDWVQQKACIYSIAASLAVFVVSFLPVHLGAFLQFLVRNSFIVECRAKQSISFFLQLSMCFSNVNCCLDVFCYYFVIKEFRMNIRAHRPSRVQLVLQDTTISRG
Summary of the method: as §1

[4] = target: T4, GPR55 E3.29L (Homo sapiens, UniProt Q9Y2T6, E98L); experiment: SRE luciferase assay, E3.29L mutant; type: cell-based
T4 sequence (Q9Y2T6 whole entry E98L): as the sequence (Q9Y2T6 whole entry F246A) above, with E98L, A246F counted along it
Summary of the method: as §1

[5] = target: GPR55 Q7.36N (Homo sapiens, UniProt Q9Y2T6, Q271N); experiment: SRE luciferase assay, Q7.36N mutant; type: cell-based
Sequence of GPR55 Q7.36N (Q9Y2T6 whole entry Q271N): as the sequence (Q9Y2T6 whole entry F246A) above, with A246F, Q271N counted along it
Summary of the method: as §1

[6] = target: T5, GPR55 C(260)A (Homo sapiens, UniProt Q9Y2T6, C260A); experiment: SRE luciferase assay, C; type: cell-based
T5 sequence (Q9Y2T6 whole entry C260A): as the sequence (Q9Y2T6 whole entry F246A) above, with A246F, C260A counted along it
Summary of the method: as §1

[7] = target: T6, GPR55 C(10)A (Homo sapiens, UniProt Q9Y2T6, C10A); experiment: SRF luciferase assay, C; type: cell-based
T6 sequence (Q9Y2T6 whole entry C10A): as the sequence (Q9Y2T6 whole entry F246A) above, with C10A, A246F counted along it

[8] = target: T7, GPR55 Y3.32F (Homo sapiens, UniProt Q9Y2T6, Y101F); experiment: SRE luciferase assay, Y3.32F mutant; type: cell-based
T7 sequence (Q9Y2T6 whole entry Y101F): as the sequence (Q9Y2T6 whole entry F246A) above, with Y101F, A246F counted along it
Summary of the method: as §1

[9] = target: T8, GPR55 K2.60A (Homo sapiens, UniProt Q9Y2T6, K80A); experiment: SRE luciferase assay, K2.60A mutant; type: cell-based
T8 sequence (Q9Y2T6 whole entry K80A): as the sequence (Q9Y2T6 whole entry F246A) above, with K80A, A246F counted along it
Summary of the method: as §1

[10] = target: T1, WT GPR55; experiment: SRF luciferase assay, WT GPR55; type: cell-based
[11] = target: T9, GPR55 F6.55L (Homo sapiens, UniProt Q9Y2T6, F246L); experiment: SRF luciferase assay, F6.55L mutant; type: cell-based
T9 sequence (Q9Y2T6 whole entry F246L): as the sequence (Q9Y2T6 whole entry F246A) above, with A246L counted along it

[12] = target: T10, GPR55 Y3.32L (Homo sapiens, UniProt Q9Y2T6, Y101L); experiment: SRE luciferase assay, Y3.32L mutant; type: cell-based
T10 sequence (Q9Y2T6 whole entry Y101L): as the sequence (Q9Y2T6 whole entry F246A) above, with Y101L, A246F counted along it
Summary of the method: as §1

[13] = target: T9, GPR55 F6.55L; experiment: SRE luciferase assay, F6.55L mutant; type: cell-based
Summary of the method: as §1

[14] = tested on: GPR55; settings: agonist screen of the NIH library; cited from earlier work
[15] = target: T8, GPR55 K2.60A; experiment: SRF luciferase assay, K2.60A mutant; type: cell-based
[16] = target: GPR55 Q6.58M (Homo sapiens, UniProt Q9Y2T6, Q249M); experiment: SRE luciferase assay, Q6.58M mutant; type: cell-based
Sequence of GPR55 Q6.58M (Q9Y2T6 whole entry Q249M): as the sequence (Q9Y2T6 whole entry F246A) above, with A246F, Q249M counted along it
Summary of the method: as §1

[17] = target: T7, GPR55 Y3.32F; experiment: SRF luciferase assay, Y3.32F mutant; type: cell-based
[18] = target: T11, GPR55 E3.29A (Homo sapiens, UniProt Q9Y2T6, E98A); experiment: SRE luciferase assay, E3.29A mutant; type: cell-based
T11 sequence (Q9Y2T6 whole entry E98A): as the sequence (Q9Y2T6 whole entry F246A) above, with E98A, A246F counted along it
Summary of the method: as §1

[19] = target: T10, GPR55 Y3.32L; experiment: SRF luciferase assay, Y3.32L mutant; type: cell-based
[20] = target: T12, GPR55 M3.36A (Homo sapiens, UniProt Q9Y2T6, M105A); experiment: SRE luciferase assay, M3.36A mutant; type: cell-based
T12 sequence (Q9Y2T6 whole entry M105A): as the sequence (Q9Y2T6 whole entry F246A) above, with M105A, A246F counted along it
Summary of the method: as §1

[21] = target: T4, GPR55 E3.29L; experiment: SRF luciferase assay, E3.29L mutant; type: cell-based
[22] = target: T5, GPR55 C(260)A; experiment: SRF luciferase assay, C; type: cell-based
[23] = target: GPR55 H(170)F (Homo sapiens, UniProt Q9Y2T6, H170F); experiment: SRE luciferase assay, H; type: cell-based
Sequence of GPR55 H(170)F (Q9Y2T6 whole entry H170F): as the sequence (Q9Y2T6 whole entry F246A) above, with H170F, A246F counted along it
Summary of the method: as §1

[24] = target: T2, GPR55 F6.48A; experiment: SRF luciferase assay, F6.48A mutant; type: cell-based
[25] = target: T3, GPR55 F6.55A; experiment: SRF luciferase assay, F6.55A mutant; type: cell-based
[26] = target: T12, GPR55 M3.36A; experiment: SRF luciferase assay, M3.36A mutant; type: cell-based
[27] = target: GPR55 Q7.36A (Homo sapiens, UniProt Q9Y2T6, Q271A); experiment: SRE luciferase assay, Q7.36A mutant; type: cell-based
Sequence of GPR55 Q7.36A (Q9Y2T6 whole entry Q271A): as the sequence (Q9Y2T6 whole entry F246A) above, with A246F, Q271A counted along it
Summary of the method: as §1

[28] = target: T6, GPR55 C(10)A; experiment: SRE luciferase assay, C; type: cell-based
Summary of the method: as §1

[29] = target: T11, GPR55 E3.29A; experiment: SRF luciferase assay, E3.29A mutant; type: cell-based

T2 sequence (Q9Y2T6 whole entry F239A): as the sequence (Q9Y2T6 whole entry F246A) above, with F239A, A246F counted along it
T1 sequence (Q9Y2T6 whole entry): as the sequence (Q9Y2T6 whole entry F246A) above, with A246F counted along it

With `Cc1cccc(N2CCN(C(=O)c3cc(S(=O)(=O)N(C)C)ccc3N3CCCC3)CC2)c1C` [ML184, 3-[4-(2,3-dimethylphenyl)piperazine-1-carbonyl]-N,N-dimethyl-4-pyrrolidin-1-ylbenzenesulfonamide] the EC50 [1] was 56 nM, the EC50 [2] was 514 nM and the “SRE response compared with WT (in words)” value ([2]; F6.48A) was “SRE induction comparable to wild-type; also recorded: increased EC50 values”. The “Fold/WT, SRE EC50” value ([2]; F6.48A vs WT) was 9 fold, the EC50 [3] was 840 nM and the “SRE response compared with WT (in words)” value ([3]; F6.55A) was “right shifted curves”. The “Fold/WT, SRE EC50” value ([3]; F6.55A vs WT) was 15 fold, the EC50 [4] was over 30000 nM and the “SRE response compared with WT (in words)” value ([4]; E3.29L) was “profound reduction of receptor signalling; also recorded: very little responses”. The EC50 [5] was 154 nM, the “SRE response compared with WT (in words)” value ([5]; Q7.36N) was “retains WT signalling” and the “Fold/WT, SRE EC50” value ([5]; Q7.36N vs WT) was 3 fold. The EC50 [6] was 657 nM, the “Fold/WT, SRE EC50” value ([6]; C(260)A vs WT) was 12 fold and the EC50 [7] was 554 nM. For the same molecule, the “SRF response compared with WT (in words)” value ([7]; C(10)A) was “less response than WT”, the “Fold/WT, SRF EC50” value ([7]; C(10)A vs WT) was 17 fold and the EC50 [8] was 1660 nM. For the same molecule, the “SRE response compared with WT (in words)” value ([8]; Y3.32F) was “right shifted SRE response curves”, the “Fold/WT, SRE EC50” value ([8]; Y3.32F vs WT) was 30 fold and the “SRE response compared with WT (in words)” value [9] was “complete loss of signalling; also recorded: did not show any response”. The “EC50, SRE response” value ([9]; transfected HEK293, n ≥ 3) was “NO response”, the EC50 [10] was 33 nM and the EC50 [11] was 10500 nM. For the same molecule, the “SRF response compared with WT (in words)” value ([11]; F6.55L) was “higher EC50 values than WT”, the “Fold/WT, SRF EC50” value ([11]; F6.55L vs WT) was 318 fold and the EC50 [12] was 9510 nM. The “SRE response compared with WT (in words)” value ([12]; Y3.32L) was “right shifted SRE response curves”, the “Fold/WT, SRE EC50” value ([12]; Y3.32L vs WT) was 170 fold and the EC50 [13] was 5130 nM. The “SRE response compared with WT (in words)” value ([13]; F6.55L) was “right shifted curves”, the “Fold/WT, SRE EC50” value ([13]; F6.55L vs WT) was 92 fold and the EC50 [14] was 263 nM. The “SRF response compared with WT (in words)” value [15] was “not able to induce any response; also recorded: complete loss of signalling”, the “EC50, SRF response” value ([15]; transfected HEK293, n ≥ 3) was “NO response” and the EC50 [16] was 72 nM. The “SRE response compared with WT (in words)” value ([16]; Q6.58M) was “retained WT signalling; also recorded: almost identical to that of WT”, the “Fold/WT, SRE EC50” value ([16]; Q6.58M vs WT) was 1 fold and the EC50 [17] was 851 nM. For the same molecule, the “SRF response compared with WT (in words)” value ([17]; Y3.32F) was “right shifted curves”, the “Fold/WT, SRF EC50” value ([17]; Y3.32F vs WT) was 26 fold and the EC50 [18] was over 30000 nM. The “SRE response compared with WT (in words)” value ([18]; E3.29A) was “profound reduction of receptor signalling; also recorded: very little responses”, the EC50 [19] was 864000 nM and the “SRF response compared with WT (in words)” value ([19]; Y3.32L) was “right shifted curves”. The “Fold/WT, SRF EC50” value ([19]; Y3.32L vs WT) was 26182 fold, the EC50 [20] was 900 nM and the “SRE response compared with WT (in words)” value ([20]; M3.36A) was “SRE induction comparable to wild-type; also recorded: increased EC50 values”. For the same molecule, the “Fold/WT, SRE EC50” value ([20]; M3.36A vs WT) was 16 fold, the EC50 [21] was over 30000 nM and the “SRF response compared with WT (in words)” value ([21]; E3.29L) was “reduced responses”. For the same molecule, the EC50 [22] was 363 nM, the “SRF response compared with WT (in words)” value ([22]; C(260)A) was “less response than WT” and the “Fold/WT, SRF EC50” value ([22]; C(260)A vs WT) was 11 fold. The EC50 [23] was 341 nM, the “SRE response compared with WT (in words)” value ([23]; H(170)F) was “slight difference from that of WT” and the “Fold/WT, SRE EC50” value ([23]; H(170)F vs WT) was 6 fold. For the same molecule, the EC50 [24] was 335 nM, the “SRF response compared with WT (in words)” value ([24]; F6.48A) was “reduced responses” and the “Fold/WT, SRF EC50” value ([24]; F6.48A vs WT) was 10 fold. The EC50 [25] was 550 nM, the “SRF response compared with WT (in words)” value ([25]; F6.55A) was “higher EC50 values than WT” and the “Fold/WT, SRF EC50” value ([25]; F6.55A vs WT) was 17 fold. The EC50 [26] was 2040 nM, the “SRF response compared with WT (in words)” value ([26]; M3.36A) was “reduced responses” and the “Fold/WT, SRF EC50” value ([26]; M3.36A vs WT) was 62 fold. The EC50 [27] was 230 nM, the “SRE response compared with WT (in words)” value ([27]; Q7.36A) was “retains WT signalling” and the “Fold/WT, SRE EC50” value ([27]; Q7.36A vs WT) was 4 fold. The EC50 [28] was 635 nM, the “Fold/WT, SRE EC50” value ([28]; C(10)A vs WT) was 11 fold and the EC50 [29] was over 30000 nM. The “SRF response compared with WT (in words)” value ([29]; E3.29A) was “reduced responses”.
